Source: ChEMBL document CHEMBL1157359, “Binding of ceftobiprole and comparators to the penicillin-binding proteins of Escherichia coli, Pseudomonas aeruginosa, Staphylococcus aureus, and Streptococcus pneumoniae” (Antimicrob Agents Chemother, 2007)
Values after ≈ are worked out from the molar mass of the structure shown.

Test: Inhibition of bocillin FL binding to penicillin-resistant Streptococcus pneumoniae OC 8819 penicillin-binding protein 1b
Outline: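 Whole S. pneumoniae cells were used rather than isolated membranes. Cells were competed with drug and then labeled with Bocillin FL, and PBP bands were visualized by fluorescence imaging. IC50 is the drug concentration that inhibits Bocillin FL binding to each PBP by 50% relative to a no-drug control.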

**Q.** Which IC50 does the source give for `CO/N=C(\C(=O)N[C@@H]1C(=O)N2C(C(=O)O)=C(CSc3nc(=O)c(O)nn3C)CS[C@H]12)c1csc(N)n1` (stereo in doubt) [CEFTRIAXONE] here?
**A.** 0.02 µg/mL (≈ 0.0361 µM)
